Rows were chosen to be rich in hits. Some 2.1% of all compounds tested hit in one or more screens of this group.
PKA-R1A activ: activates the PKA-R1A holoenzyme complex. P00514+P68181. PKA-R1A dissociation, Cy5-IP20 fluorescence polarization; scaled: DMSO 0%, 113 µM cGMP 100%. activation, % at 11.4 µM. 340,000 tested, 0.083% active. AID 504707;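 active = percent activation above the mean of all tested compounds plus 3 SD, cut at about 19% in these data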;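 note: higher means more PKAc released from R1A so a rise in polarization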
PKA-R2B act: activates the human PKA-R2B holoenzyme complex; activation, % at 11.4 µM; PKA-R2B holoenzyme dissociation, Cy5-IP20 fluorescence polarization; R2B truncated from residue 108, S112A mutant; 0% DMSO only, 100% 113 µM cGMP; P22694+P31323; AID 504700; 340,000 tested, 0.079% active;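 active = activation above a cutoff set at the mean over all compounds plus 3 SD, cut at about 18% in these data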;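 note: higher means more holoenzyme dissociation and a rise in polarization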
Target sequence (P31323 whole entry, looked up, other chains not shown, the tested form may be a part): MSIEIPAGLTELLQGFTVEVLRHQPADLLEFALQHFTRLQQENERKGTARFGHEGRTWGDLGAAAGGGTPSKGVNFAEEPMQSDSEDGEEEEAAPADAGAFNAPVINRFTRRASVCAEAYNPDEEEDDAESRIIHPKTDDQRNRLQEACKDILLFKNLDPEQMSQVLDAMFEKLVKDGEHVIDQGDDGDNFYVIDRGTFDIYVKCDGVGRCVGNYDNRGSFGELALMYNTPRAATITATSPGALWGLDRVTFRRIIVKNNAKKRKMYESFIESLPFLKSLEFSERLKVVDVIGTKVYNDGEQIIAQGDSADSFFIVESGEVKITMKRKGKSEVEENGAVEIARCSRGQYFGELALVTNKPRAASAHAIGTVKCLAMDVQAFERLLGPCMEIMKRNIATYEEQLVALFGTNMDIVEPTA
CDK5 inh: inhibitors of human CDK5/p35 kinase | Recombinant CDK5/p35, ADP-Glo luminescence, 60 min | inhibition, % at 10 µM | Q00535+Q15078 | 330,000 tested, 0.01% active;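 active = highest replicate inhibition of at least 50% and at least 75% of replicates reaching 50%; inconclusive = only one of the two criteria met; inactive = both criteria failed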;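 note: plate controls were DMSO neutral control for no effect and GW8510 at 10 µM for full effect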
SR-BI DiI inh: mouse SR-BI HDL lipid transfer inhibition; ldlA[mSR-BI] CHO cells, DiI-HDL uptake fluorescence, 3 h; inhibition, % at 12.5 µM; 320,000 tested, 0.96% active; AID 488896;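 active = mean replicate inhibition of at least 70% and a set share of replicates each scoring 70 or more; inconclusive = meets just one of the two criteria; inactive = fails both criteria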;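 note: 0% = median of neutral control wells and 100% = median of positive control wells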
dFosB act-1: enhances mouse delta FosB homodimer DNA binding | activation, % at 25 µM | P13346 | purified delta FosB, TAMRA-CDK5 oligo fluorescence polarization; percent of positive-control signal above neutral wells | AID 493131 | 340,000 tested, 0.99% active;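 active = mean activation above about 17%, with every replicate also reaching it, limit read from the data, passing the limit was not always enough; inconclusive = only one of the two conditions met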
Target sequence (P13346 whole entry, looked up): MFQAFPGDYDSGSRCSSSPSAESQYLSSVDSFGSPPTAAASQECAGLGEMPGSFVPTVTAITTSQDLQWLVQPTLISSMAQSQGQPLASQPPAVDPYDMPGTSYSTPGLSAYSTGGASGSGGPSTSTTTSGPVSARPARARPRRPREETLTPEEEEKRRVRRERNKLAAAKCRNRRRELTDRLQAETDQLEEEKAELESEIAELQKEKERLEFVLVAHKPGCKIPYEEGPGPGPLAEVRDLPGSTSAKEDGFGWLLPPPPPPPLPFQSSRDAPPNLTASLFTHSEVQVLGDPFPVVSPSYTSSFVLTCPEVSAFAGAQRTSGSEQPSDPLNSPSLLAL
SR-BI uptake up: enhances SR-BI lipid uptake from DiI-HDL | CHO ldlA[mSR-BI] cells, DiI-HDL uptake fluorescence, 3 h; 100 = double the neutral-control signal | activation, % at 12.5 µM | AID 504775 | 320,000 tested, 0.096% active;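 active = mean replicate activation of at least 60% and every replicate at or above 60%; inconclusive = mean or all-replicate condition met, but not both; inactive = mean below 60% and not all replicates reaching 60%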;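 note: 0% = median plate neutral-control signal and 100% = twice that signal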
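System: LDL receptor-deficient CHO ldlA cells overexpressing murine SR-BI | Timing: 3 h uptake period with compound, 37 °C | Medium: HEPES-buffered (25 mM, pH 7.4) F12 plus 0.5% BSA | Dosing: Single-point compound dose | Signal: Bottom-read fluorescence, 550/595 nm | Read-out: Retained DiI signal reflecting DiI-HDL uptake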
dFosB act-2: delta FosB (mouse) homodimer activation; shares compounds with dFosB act-1; purified delta FosB, TAMRA-CDK5 oligo fluorescence polarization; normalised: neutral wells 0, positive control 100; activation, % at 24.9 µM; 2,400 tested, under 10 active; AID 588690;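 active = highest replicate activation at or above 34% and every replicate reaching that threshold; inconclusive = meets only one of the two criteria; inactive = meets neither criterion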;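 note: higher polarization means more probe DNA bound by delta FosB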
Starred values were filed as active, the others as inactive; ? = inconclusive; nt = no result given.

SMILES | PKA-R1A activ | PKA-R2B act | CDK5 inh | SR-BI DiI inh | dFosB act-1 | SR-BI uptake up | dFosB act-2
NC(=O)c1nn(-c2ccccc2)nc1NC(=O)Cn1nnc(-c2ccccc2)n1 | -2.2 | -5.9 | -0.3 | -19.0 | 22.2* | 19.0 | 4.3
COc1ccc(NC(=O)CCn2c(=S)[nH]c3ccccc3c2=O)cc1OC | -4.8 | -14.1 | 0.3 | -14.3 | 24.3* | 14.3 | 3.9
CCOc1cc(/C=N/N=C(/N)c2nonc2N)cc(Br)c1OCc1ccc(Cl)cc1 | 5.0 | 2.5 | 1.3 | 36.5 | 34.1* | -36.5 | 0.5
COc1cc(OC)cc(-c2c(-c3cccs3)c3cc(-c4ccc(SC)cc4)ccc3n2C)c1 | 13.7 | -7.2 | -1.2 | 19.6 | -0.2 | -19.6 | nt
COc1ccc(C(=O)NCCNc2nc3cc(C)c(C)cc3cc2C)cc1 | -1.6 | 2.7 | 0.0 | 19.5 | 25.2* | -19.5 | 4.4
CS(=O)(=O)c1ccc2nc(NC(=O)c3ccc(NS(=O)(=O)c4ccc(F)c(F)c4)cc3)sc2c1 | -8.5 | 9.8 | -0.2 | 28.1 | 35.5* | -28.1 | -0.6
Cc1ccc(S(=O)(=O)N(C)CC(=O)N(C)Cc2cccs2)cc1 | -1.0 | 9.6 | nt | nt | nt | nt | nt
O=C(Nc1ccc(Br)cc1)c1ccc(Br)c(S(=O)(=O)Nc2cccnc2)c1 | -8.8 | 8.4 | -1.7 | 4.1 | 27.8* | -4.1 | -2.8
Cc1cnc(NC(=O)c2cc3c(C)nn(Cc4ccccc4Cl)c3s2)s1 | 0.6 | -2.9 | 1.4 | 52.3 | 30.4* | -52.3 | 7.1
S=C(NCC1CC1)N/N=C/c1ccccc1Cl | -9.9 | 7.2 | 0.1 | 2.0 | 5.3 | -2.0 | nt
COc1cccc(-c2ccc(NC(=O)C3CCCN(CCCn4nc(C)cc4C)C3)cc2)c1 (configuration not stated) | 6.2 | -9.8 | -0.9 | 34.5 | 26.9* | -34.5 | 6.4
COc1ccccc1CNC(=O)CCN=C1NS(=O)(=O)c2ccccc21 | -9.6 | 3.3 | -0.1 | -4.2 | 3.6 | 4.2 | nt
CCOC(=O)c1ccc(NC(=O)CSc2nc(=O)n3cccc(C)c3n2)cc1 | 2.7 | 4.0 | -2.3 | 2.5 | 28.8* | -2.5 | 3.1
COc1ccc(-n2ncc3c2CC(C)(C)CC3NC(=O)c2ccc(OC)o2)cc1 (configuration not stated) | -7.1 | -1.4 | -0.6 | 46.4 | -6.2 | -46.4 | nt
Cc1ccc(OCC(=O)N/N=C\c2ccc(C)o2)c([N+](=O)[O-])c1 | -15.4 | -2.1 | -0.9 | -9.6 | -10.1 | 9.6 | nt
COc1ccc(-c2c(C#CC(C)(C)O)c3ccccc3n2C)cc1 | -15.4 | -3.0 | -1.4 | 38.4 | -4.2 | -38.4 | nt
Cc1csc2ncnc(NNC(=O)c3ccc(Cl)cc3)c12 | 0.2 | -6.5 | 1.2 | -0.6 | 28.1* | 0.6 | 1.6
CCc1cccc(NC(=O)CC2Oc3ccccc3NC2=O)c1 (configuration not stated) | 1.3 | 0.1 | 0.0 | -1.7 | 20.9* | 1.7 | 0.4
N#Cc1ccc(C23CC4(C2)[C@H](CN(Cc2ccc(-c5ccccc5)cc2)[C@@H]4c2ccccc2)C3c2ccc(Cl)nc2)cc1 (some centres not stated) | -0.9 | -6.9 | 1.5 | -19.1 | 16.8* | 19.1 | 4.1
CCN(CC)CCNC(=O)c1ccc(NC(=O)c2ccc(F)cc2F)cc1 | 2.2 | 8.6 | -1.4 | -13.1 | -4.2 | 13.1 | nt
Cc1ccccc1OCc1nc(-c2ccc(NC(=O)c3ccc4c(c3)OCO4)cc2)no1 | -20.7 | -7.4 | 0.1 | 90.6* | 19.3* | -90.6 | 0.2
Cc1nnsc1C(=O)N/N=C/c1ccccc1 | -3.1 | -7.3 | -1.1 | 8.6 | -4.5 | -8.6 | nt
COc1cc2nc(N(C)C)nc(N)c2cc1OC | -0.3 | -4.0 | -0.3 | -16.6 | -8.2 | 16.6 | nt
Cn1c2ccccc2c2cnn(CC(=O)Nc3ccc(F)cc3F)c(=O)c21 | -4.2 | -6.6 | 2.2 | 20.0 | 20.6* | -20.0 | 3.4
O=C(N/N=C/c1cccnc1)c1cccc(NC(=O)c2ccc(Cl)cc2)c1 | 4.0 | 14.6 | 3.8 | 29.3 | 32.0* | -29.3 | 1.6
SMILES | PKA-R1A activ | PKA-R2B act | CDK5 inh | SR-BI DiI inh | dFosB act-1 | SR-BI uptake up | dFosB act-2
Cc1c(Br)cccc1NC(=O)c1sccc1-n1cccc1 | -2.1 | -2.5 | -2.1 | 58.9 | -8.6 | -58.9 | nt
Cc1ccc(C)c(NC(=S)NC(NC(=O)Cc2cccc3ccccc23)C(Cl)(Cl)Cl)c1 (configuration not stated) | 0.7 | 3.9 | 1.8 | 44.5 | 27.6* | -44.5 | 3.1
N/C(=N\OC(=O)COc1ccc(Cl)cc1Cl)c1cccnc1 | -10.4 | -5.2 | -0.7 | 15.8 | 24.3* | -15.8 | -4.0
CCCNC(=O)c1cc(Cl)c(NC(=O)C2=CSCCO2)cc1OC | 4.0 | 9.0 | 1.0 | 47.2 | -6.6 | -47.2 | nt
COCCN1C2=C(C(=O)CC(C)(C)C2)C(c2ccc(OC)c(OC)c2)C2=C1CC(C)(C)CC2=O | -4.4 | -0.6 | 1.1 | -6.6 | -2.9 | 6.6 | nt
CCOc1ccc(S(=O)(=O)NC(C)C(=O)NCc2cccnc2)cc1 (configuration not stated) | 11.7 | 3.9 | 1.4 | 2.3 | -4.3 | -2.3 | nt
COc1ccccc1NC(=O)Nc1nnc(Cc2ccccc2F)s1 | -7.4 | 3.0 | 1.8 | 13.8 | 2.9 | -13.8 | nt
O=C(CCC(=O)Nc1ccc(Cl)cc1Cl)NNC(=O)Nc1ccccc1 | -2.2 | -2.1 | 0.2 | 0.5 | 33.9* | -0.5 | 1.3
O=C(/C=C/c1cccnc1)c1ccc(NC(=O)c2cccc(Br)c2)cc1 | 3.5 | -3.7 | 0.4 | 31.1 | 46.5* | -31.1 | 0.6
O=C(CCc1ccccc1)NNC(=O)c1ccccc1C(=O)O | -3.7 | -1.7 | 0.7 | -16.5 | -3.7 | 16.5 | nt
CCCCN(C(=O)c1cccc(S(=O)(=O)N2CCN(C)CC2)c1)c1c(N)n(CC(C)C)c(=O)[nH]c1=O | -0.6 | -15.8 | -1.9 | -40.5 | -2.6 | 40.5 | nt
Cc1cc(C)n(CC(O)Cn2c3ccc(Cl)cc3c3cc(Cl)ccc32)c(=O)n1 (configuration not stated) | 7.0 | -14.9 | 0.0 | 37.5 | 25.1* | -37.5 | 0.8
N#Cc1ccc(CSc2ccc(S(=O)(=O)N3CCCCCC3)cn2)cc1 | -4.3 | 8.6 | 1.1 | -6.2 | -10.2 | 6.2 | nt
COc1cccc(NC(=O)CCCNC(=O)Cn2cnc3sc(C)c(C)c3c2=O)c1 | -10.1 | -13.1 | 8.0 | 18.4 | -5.7 | -18.4 | nt
O=C(NCc1ccco1)C1CCN(S(=O)(=O)c2ccccc2C(F)(F)F)CC1 | -2.2 | 8.7 | -0.3 | 10.3 | -0.1 | nt | nt
CC1CCc2c(sc3ncnc(NCc4cccnc4)c23)C1 (configuration not stated) | -14.7 | -11.7 | 2.1 | 22.5 | -0.3 | -22.5 | nt

Screening results deposited in PubChem by several laboratories.
